≈ marks a conversion by molar mass, not a printed value.

As a reminder, the IC50 is the midpoint of a concentration-inhibition curve. A higher IC50 goes with lower potency.

Holding throughout (type): functional, organism-based
Assay [1] concerns Toxoplasma gondii. Kind of assay: Antimicrobial activity against Toxoplasma gondii isolate GRE-1998-TRA infected in human MRC-5 cells after 72 hrs by ELISA. The following applies: MRC5, 72 h. The procedure, abridged:
(§1)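 Confluent MRC-5 fibroblasts (3.5 x 10^4 to 4 x 10^4 cells/well) inoculated with tachyzoites freshly harvested from THP-1 cultures, 0.4 to 1 tachyzoite/10 cells adjusted per strain for nonconfluent foci at 72 h. Drugs (stock 1 mg/ml in 50% methanol-50% acetone, diluted in RPMI) added 3 h post-inoculation, four to eight replicate wells per dilution. Cultures incubated 72 h.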
A general note: ELISA stands for enzyme-linked immunosorbent assay.

Assay [2] deals with Toxoplasma gondii. Kind of assay: Antimicrobial activity against Toxoplasma gondii isolate GUY-2003-MEL harboring DHPS Ex2, E474D/Ex4, R560K/Ex5, 580 sil Gly/ A597E/627 sil Glu mutant gene and DHFR Ex2, 145 sil Val mutant gene infected in human MRC-5 cells after 72 hrs by ELISA. The following applies: MRC5, 72 h. The procedure, abridged: (§2)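 Tachyzoites freshly harvested from THP-1 cultures inoculated at 0.4 to 1 tachyzoite/10 cells, adjusted per strain, onto confluent MRC-5 fibroblasts. Drugs were stocked at 1 mg/ml in 50% methanol-50% acetone, diluted in RPMI, and added 3 h post-inoculation in four to eight replicate wells. Incubation was 72 h, then methanol fixation. Read-out was ELISA with rabbit anti-Toxoplasma serum and peroxidase anti-rabbit conjugate, TMB substrate, OD 405 nm. IC50 came from linear regression of OD versus log concentration; experiments were run in duplicate.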

The subject of assay [3] is Toxoplasma gondii. The experiment in a line: Antimicrobial activity against Toxoplasma gondii NED infected in human MRC-5 cells after 72 hrs by ELISA. The note with it: MRC5, 72 h. The procedure, abridged:
as §1

Assay [4] relates to Toxoplasma gondii. The experiment in a line: Antimicrobial activity against Toxoplasma gondii ME49 infected in human MRC-5 cells infected in human MRC-5 cells after 72 hrs by ELISA. The note with it: ME49, MRC5, 72 h. The procedure, abridged: as §1
In assay [5] the test system is Toxoplasma gondii. Kind of assay: Antimicrobial activity against Toxoplasma gondii isolate RMS-2001-MAU infected in human MRC-5 cells after 72 hrs by ELISA. The following applies: MRC5, 72 h. In a few lines: as §1
In assay [6] the test system is Toxoplasma gondii. Kind of assay: Antimicrobial activity against Toxoplasma gondii isolate TOU-1998-TRI infected in human MRC-5 cells after 72 hrs by ELISA. The note with it: MRC5, 72 h. In a few lines:
as §1

Assay [7] has as its system Toxoplasma gondii. The experiment in a line: Antimicrobial activity against Toxoplasma gondii isolate RMS-2003-DJO infected in human MRC-5 cells after 72 hrs by ELISA. The note with it: MRC5, 72 h. The procedure, abridged:
as §1

Assay [8] relates to Toxoplasma gondii. The experiment in a line: Antimicrobial activity against Toxoplasma gondii ENT harboring DHPS Ex2, E474D/Ex3, 156 sil Leu/Ex4, R560K/Ex5, 580 sil Gly/A597E/627 sil Glu mutant gene and DHFR Ex3, 156 sil Leu mutant gene infected in human MRC-5 cells after 72 hrs by ELISA. The following applies: MRC5, 72 h. The procedure, abridged: as §2
For assay [9], the system named is Toxoplasma gondii. Kind of assay: Antimicrobial activity against Toxoplasma gondii isolate RMS-2005-HAG infected in human MRC-5 cells after 72 hrs by ELISA. The following applies: MRC5, 72 h. The procedure, abridged: as §1
Assay [10] has as its system Toxoplasma gondii. The experiment in a line: Antimicrobial activity against Toxoplasma gondii isolate RMS-1995-ABE harboring DHPS Ex5, A587V mutant gene infected in human MRC-5 cells after 72 hrs by ELISA. The following applies: MRC5, 72 h. The procedure, abridged: as §2
For assay [11], the system named is Toxoplasma gondii. The experiment in a line: Antimicrobial activity against Toxoplasma gondii RH harboring DHPS Ex2, E474D/Ex4, R560K/Ex5, 580 sil Gly; A597E/627 sil Glu mutant gene and DHFR Ex3, 156 sil Leu mutant gene infected in human MRC-5 cells after 72 hrs by ELISA. The note with it: MRC5, 72 h. In a few lines:
as §2

For assay [12], the system named is Toxoplasma gondii. Kind of assay: Antimicrobial activity against Toxoplasma gondii isolate TRS-2004-REV infected in human MRC-5 cells after 72 hrs by ELISA. The note with it: MRC5, 72 h. The procedure, abridged: as §1
Assay [13] concerns Toxoplasma gondii. The experiment in a line: Antimicrobial activity against Toxoplasma gondii isolate GRE-1995-MAE infected in human MRC-5 cells after 72 hrs by ELISA. The note with it: MRC5, 72 h. In a few lines:
as §1

Assay [14] has as its system Toxoplasma gondii. The experiment in a line: Antimicrobial activity against Toxoplasma gondii isolate PSP-2005-MUP infected in human MRC-5 cells after 72 hrs by ELISA. The note with it: MRC5, 72 h. In a few lines:
as §1

The test system of assay [15] is Toxoplasma gondii. Kind of assay: Antimicrobial activity against Toxoplasma gondii isolate RMS-1994-LEF harboring DHPS Ex2, E474D/Ex4, R560K/Ex5, 580 sil Gly; A597E/627 sil Glu mutant gene and DHFR Ex3, 204 sil Ala mutant gene infected in human MRC-5 cells after 72 hrs by ELISA. The note with it: MRC5, 72 h. The procedure, abridged:
as §2

Assay [16] relates to Toxoplasma gondii. Kind of assay: Antimicrobial activity against Toxoplasma gondii B1 harboring DHPS Ex2, E474D/Ex4, R560K/Ex5, 580 sil Gly/ A597E/627 sil Glu mutant gene and DHFR Ex3, 156 sil Leu mutant gene infected in human MRC-5 cells after 72 hrs by ELISA. The following applies: B1, MRC5, 72 h. In a few lines:
as §2

As to `O=C1C(O)=C([C@H]2CC[C@H](c3ccc(Cl)cc3)CC2)C(=O)c2ccccc21` [ATOVAQUONE], the IC50 came out at 0.05 µg/mL (≈ 0.136 µM) with Toxoplasma gondii [1]; 0.04 µg/mL (≈ 0.109 µM) with Toxoplasma gondii [2]; 0.03 µg/mL (≈ 0.0818 µM) with Toxoplasma gondii [3]; 0.05 µg/mL (≈ 0.136 µM) in the assay with Toxoplasma gondii [4]; 0.06 µg/mL (≈ 0.164 µM) in the assay on Toxoplasma gondii [5]; 0.07 µg/mL (≈ 0.191 µM) in the assay with Toxoplasma gondii [6]. Moreover, the half-inhibitory concentration (IC50) was 0.08 µg/mL (≈ 0.218 µM) in the assay with Toxoplasma gondii [7]; 0.07 µg/mL (≈ 0.191 µM) with Toxoplasma gondii [8]; 0.04 µg/mL (≈ 0.109 µM) with Toxoplasma gondii [9]; 0.11 µg/mL (≈ 0.3 µM) in the assay with Toxoplasma gondii [10]; 0.05 µg/mL (≈ 0.136 µM) in the assay with Toxoplasma gondii [11]; 0.07 µg/mL (≈ 0.191 µM) with Toxoplasma gondii [12]. For the same molecule, the IC50 in the assay on Toxoplasma gondii [13] turned out to be 0.03 µg/mL (≈ 0.0818 µM); in the assay on Toxoplasma gondii [14], 0.06 µg/mL (≈ 0.164 µM); in the assay with Toxoplasma gondii [15], 0.04 µg/mL (≈ 0.109 µM); with Toxoplasma gondii [16], 0.1 µg/mL (≈ 0.273 µM).
On to `CCc1nc(N)nc(N)c1-c1ccc(Cl)cc1` [PYRIMETHAMINE], for which the IC50 in the assay with Toxoplasma gondii [1] came out at 0.39 µg/mL (≈ 1.57 µM); with Toxoplasma gondii [2], 0.25 µg/mL (≈ 1.01 µM); with Toxoplasma gondii [3], 0.19 µg/mL (≈ 0.764 µM); in the assay with Toxoplasma gondii [4], 0.09 µg/mL (≈ 0.362 µM); in the assay on Toxoplasma gondii [5], 0.12 µg/mL (≈ 0.482 µM); in the assay with Toxoplasma gondii [6], 0.15 µg/mL (≈ 0.603 µM). For the same molecule, the IC50 in the assay with Toxoplasma gondii [7] was determined as 0.09 µg/mL (≈ 0.362 µM); in the assay on Toxoplasma gondii [8], 0.34 µg/mL (≈ 1.37 µM); with Toxoplasma gondii [9], 0.11 µg/mL (≈ 0.442 µM); in the assay on Toxoplasma gondii [10], 0.17 µg/mL (≈ 0.684 µM); in the assay with Toxoplasma gondii [11], 0.1 µg/mL (≈ 0.402 µM); with Toxoplasma gondii [12], 0.18 µg/mL (≈ 0.724 µM). Also, the half-maximal inhibitory concentration (IC50) was found to be 0.11 µg/mL (≈ 0.442 µM) with Toxoplasma gondii [13], 0.14 µg/mL (≈ 0.563 µM) in the assay with Toxoplasma gondii [14], 0.07 µg/mL (≈ 0.281 µM) in the assay with Toxoplasma gondii [15] and 0.35 µg/mL (≈ 1.41 µM) with Toxoplasma gondii [16].
With `Nc1ccc(S(=O)(=O)Nc2ncccn2)cc1` [SULFADIAZINE], the IC50 in the assay on Toxoplasma gondii [1] is 16.8 µg/mL (≈ 67.3 µM); in the assay on Toxoplasma gondii [2], 5.35 µg/mL (≈ 21.4 µM); with Toxoplasma gondii [3], 9.25 µg/mL (≈ 37 µM); with Toxoplasma gondii [4] it was 6.55 µg/mL (≈ 26.2 µM); in the assay with Toxoplasma gondii [5] it was more than 50 µg/mL; in the assay on Toxoplasma gondii [6] it was 2.95 µg/mL (≈ 11.8 µM). Moreover, the half-inhibitory concentration (IC50) in the assay with Toxoplasma gondii [7] is 4.9 µg/mL (≈ 19.6 µM); with Toxoplasma gondii [8] it was 4.28 µg/mL (≈ 17.1 µM); in the assay on Toxoplasma gondii [9], 6.7 µg/mL (≈ 26.8 µM); in the assay on Toxoplasma gondii [10], more than 50 µg/mL; with Toxoplasma gondii [11], 6.52 µg/mL (≈ 26.1 µM); in the assay with Toxoplasma gondii [12], 6.26 µg/mL (≈ 25 µM). In addition, the IC50 with Toxoplasma gondii [13] was 14.9 µg/mL (≈ 59.7 µM); in the assay on Toxoplasma gondii [14], 18.8 µg/mL (≈ 75.1 µM); in the assay with Toxoplasma gondii [15] it was 9.65 µg/mL (≈ 38.6 µM); in the assay on Toxoplasma gondii [16] it was more than 50 µg/mL.

The record behind these values is ChEMBL document CHEMBL1255293, “In vitro susceptibility of various genotypic strains of Toxoplasma gondii to pyrimethamine, sulfadiazine, and atovaquone” (Antimicrob Agents Chemother, 2008).
